Calls of active or inactive are those of the source. The calls are words filed in the database; no cut-off is given here.
Legend:
U-937 [1] = test: Induction of cell cycle arrest in human U937 cells assessed as accumulation at G2/M phase at 3 uM after 12 hrs by propidium iodide staining based flow cytometry (reference value: 24.2 +/- 1.2%); format: functional
U-937 [2] = test: Induction of cell cycle arrest in human U937 cells assessed as accumulation at subG1 phase at 1 uM after 24 hrs by propidium iodide staining based flow cytometry (reference value: 3.9 +/- 0.8%); format: functional
U-937 [3] = test: Induction of apoptosis in human U937 cells assessed as pro-caspase-7 cleavage by Western blotting method; format: functional, cell-based
Procedure, shortened: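 U937 cells exposed to increasing concentrations of the flavonol and harvested at 24 h. Lysates were immunoblotted with antibodies that detect both the pro-caspases and their cleaved forms.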

HL-60 [4] = test: Induction of cell cycle arrest in human HL60 cells assessed as accumulation at subG1 phase at 10 uM after 48 hrs by propidium iodide staining based flow cytometry (reference value: 3.7 +/- 0.1%); format: functional
HL-60 [5] = test: Induction of apoptosis in human HL60 cells in presence of JNK/SAPK inhibitor SP600125 after 24 hrs by propidium iodide staining based flow cytometry; format: functional, cell-based
MOLT-3 = test: Induction of apoptosis in human MOLT3 cells assessed as pro-caspase-9 cleavage by Western blotting method; format: functional, cell-based
Procedure, shortened: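 Cells were exposed to a range of compound concentrations and harvested at 24 h. Lysates were immunoblotted for caspase proforms and cleaved forms, and for Bcl-2 family proteins.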

U-937 [6] = test: Induction of cell cycle arrest in human U937 cells assessed as accumulation at S phase at 10 uM after 12 hrs by propidium iodide staining based flow cytometry (reference value: 20.5 +/- 0.8%); format: functional
U-937 [7] = test: Induction of cell cycle arrest in human U937 cells assessed as accumulation at G2/M phase at 1 uM after 48 hrs by propidium iodide staining based flow cytometry (reference value: 19.1 +/- 1.1%); format: functional
U-937 [8] = test: Induction of apoptosis in human U937 cells assessed as increase in caspase 9 activity using LEHD-pNA substrate at 10 uM after 24 hrs; format: functional, cell-based
Procedure, shortened: (§1)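 Cells were given 10 µM for 24 h. Lysates were assayed for cleavage of DEVD-pNA (caspase-3/7), IETD-pNA (caspase-8) and LEHD-pNA (caspase-9). Results are expressed as fold over control, from three independent experiments in triplicate.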

U-937 [9] = test: Induction of cell cycle arrest in human U937 cells assessed as accumulation at subG1 phase at 10 uM after 24 hrs by propidium iodide staining based flow cytometry (reference value: 3.9 +/- 0.8%); format: functional
HL-60 [10] = test: Induction of cell cycle arrest in human HL60 cells assessed as accumulation at S phase at 3 uM after 12 hrs by propidium iodide staining based flow cytometry (reference value: 14.7 +/- 0.3%); format: functional
U-937 [11] = test: Induction of cell cycle arrest in human U937 cells assessed as accumulation at S phase at 3 uM after 24 hrs by propidium iodide staining based flow cytometry (reference value: 18.6 +/- 0.3%); format: functional
U-937 [12] = test: Induction of cell cycle arrest in human U937 cells assessed as accumulation at S phase at 1 uM after 48 hrs by propidium iodide staining based flow cytometry (reference value: 18.9 +/- 0.2%); format: functional
U-937 [13] = test: Induction of apoptosis in human U937 cells assessed as increase in caspase 3/7 activity using DEVD-pNA substrate at 10 uM after 24 hrs; format: functional, cell-based; procedure, shortened: as §1
[14] = Cytotoxicity against human HL60 cells after 72 hrs by MTT assay; format: functional, cell-based; details: HL-60, 72 h
Procedure, shortened: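 MTT colorimetric assay with 72 h continuous exposure. IC50 was fitted per experiment by non-linear regression. Values are means with SE from at least three independent experiments, each run in triplicate.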

HL-60 [15] = test: Induction of cell cycle arrest in human HL60 cells assessed as accumulation at G1 phase at 3 uM after 48 hrs by propidium iodide staining based flow cytometry (reference value: 60.4 +/- 0.4%); format: functional
U-937 [16] = test: Induction of apoptosis in human U937 cells assessed as increase in caspase 8 activity using IETD-pNA substrate at 10 uM after 24 hrs; format: functional, cell-based; procedure, shortened: as §1
U-937 [17] = test: Increase in DR5 expression in human U937 cells at 10 30 uM after 24 hrs by immunoblotting method; format: functional, cell-based
Procedure, shortened: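 HL-60 and U937 cells were treated with increasing concentrations for 24 h. Lysates were immunoblotted for TRAIL, DR4 and DR5.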

HL-60 [18] = test: Induction of apoptosis in human HL60 cells in presence of 10 uM MEK1/2 inhibitor U0126 after 24 hrs by propidium iodide staining based flow cytometry; format: functional
HL-60 [19] = test: Induction of apoptosis in human HL60 cells assessed as increase in caspase 3/7 activity DEVD-pNA substrate at 10 uM after 24 hrs; format: functional; procedure, shortened: as §1
HL-60 [20] = test: Induction of cell cycle arrest in human HL60 cells assessed as accumulation at S phase at 10 uM after 48 hrs by propidium iodide staining based flow cytometry (reference value: 15.3 +/- 0.1%); format: functional
HL-60 [21] = test: Induction of apoptosis in human HL60 cells assessed as DNA fragmentation at 30 uM after 24 hrs by ethidium bromide staining based agarose gel electrophoresis method; format: functional, cell-based
Procedure, shortened: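 HL-60 cells were treated for 24 h. Genomic DNA was extracted, run on an agarose gel, stained with ethidium bromide and viewed under UV.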

U-937 [22] = test: Induction of apoptosis in human U937 cells assessed as pro-caspase-8 processing at 3 and 10 uM after 6 to 24 hrs by immunoblotting method; format: functional, cell-based
Procedure, shortened: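 Kinetic and dose-response experiment: cells were treated with the indicated concentrations and harvested at the indicated times. Pro-caspase-8 and -9 cleavage was detected by immunoblotting with antibodies that bind both the proenzyme and the cleaved fragments.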

HL-60 [23] = test: Reduction in Bid expression in human HL60 cells by Western blotting method; format: functional, cell-based
Procedure, shortened: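 Cells (HL-60, Molt-3 or U937) were incubated with increasing concentrations of compound and harvested at 24 h. Cell lysates were then immunoblotted for Bid and other Bcl-2 family members.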

HL-60 [24] = test: Induction of apoptosis in human HL60 cells assessed as pro-caspase-9 processing at 3 and 10 uM after 6 to 24 hrs by immunoblotting method; format: functional, cell-based
Procedure, shortened: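 Kinetic and dose-response immunoblots. Cells were treated, harvested at the indicated times, and probed with antibodies that detect both procaspase-8/-9 and their cleaved fragments.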

U-937 [25] = test: Induction of cell cycle arrest in human U937 cells assessed as accumulation at S phase at 10 uM after 24 hrs by propidium iodide staining based flow cytometry (reference value: 18.6 +/- 0.3%); format: functional
HL-60 [26] = test: Induction of cell cycle arrest in human HL60 cells assessed as accumulation at subG1 phase at 1 uM after 12 hrs by propidium iodide staining based flow cytometry (reference value: 6.1 +/- 0.5%); format: functional
U-937 [27] = test: Induction of cell cycle arrest in human U937 cells assessed as accumulation at subG1 phase at 10 uM after 12 hrs by propidium iodide staining based flow cytometry (reference value: 4.6 +/- 0.9%); format: functional
HL-60 [28] = test: Induction of cell cycle arrest in human HL60 cells assessed as accumulation at G2/M phase at 10 uM after 12 hrs by propidium iodide staining based flow cytometry (reference value: 18.5 +/- 0.5%); format: functional
U-937 [29] = test: Induction of Bid processing in human U937 cells by Western blotting method

## O=c1c(O)c(-c2ccc(Br)cc2)oc2ccccc12
U-937 [1]
  Activity: 23.9%
U-937 [2]
  Activity: 3.7%
U-937 [3]
  Activity: Active
HL-60 [4]
  Activity: 56.7%
HL-60 [5]
  Activity: Active
MOLT-3
  Activity: Active
U-937 [6]
  Activity: 24.9%
U-937 [7]
  Activity: 19.9%
U-937 [8]
  Activity: Active
U-937 [9]
  Activity: 13.8%
HL-60 [10]
  Activity: 14.8%
U-937 [11]
  Activity: 24.7%
U-937 [12]
  Activity: 19.6%
U-937 [13]
  Activity: Active
[14]
  IC50: 3.3 µM
HL-60 [15]
  Activity: 40.4%
U-937 [16]
  Activity: Active
U-937 [17]
  Activity: Active
HL-60 [18]
  fold change (FC): 2
HL-60 [19]
  fold change (FC): 4.5
HL-60 [20]
  Activity: 7.3%
HL-60 [21]
  Activity: Active
U-937 [22]
  Activity: Active
HL-60 [23]
  Activity: Active
HL-60 [24]
  Activity: Active
U-937 [25]
  Activity: 23.7%
HL-60 [26]
  Activity: 5.6%
U-937 [27]
  Activity: 4.3%
HL-60 [28]
  Activity: 13.4%
U-937 [29]
  Activity: Active

Reference: ChEMBL document CHEMBL3352730, “Synthesis and effects on cell viability of flavonols and 3-methyl ether derivatives on human leukemia cells” (Eur J Med Chem, 2014)
